From ChEMBL document CHEMBL4513216, “Probing the Open Global Health Chemical Diversity Library for Multistage-Active Starting Points for Next-Generation Antimalarials” (ACS Infect Dis, 2020)

Test: Toxicity liver stage against HepG2, at 10uM
Type: cell-based
Parameters: test concentration 10 uM, cell line HepG2-A16-CD81EGFP
Details: human, HepG2-A16-CD81EGFP cells; read-out: INHIBITION
Summary of the method: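 Uninfected HepG2-A16-CD81EGFP cells, 3 × 10^3 per well, 1536-well, plated on prespotted compound at 10 μM final, parasite-free screening media added to match infected plates; puromycin 10 μM positive, DMSO 0.5% negative; run in parallel with 48 h PbLuc assay at 37 °C, 5% CO2; viability by CellTiter-Glo luminescence, normalized to controls.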

| SMILES | cytotoxicity at 10 µM |
| --- | --- |
| COc1ccc(C(N)=O)cc1NCc1noc(-c2ccsc2)n1 | 3.33% |
| COCCN(Cc1ccc(F)cc1Cl)C(=O)c1ccccn1 | 11.8% |
| Cc1ccc(N2CCC(c3cc(Cc4ccccc4)n[nH]3)CC2)nn1 | 3.53% |
| COc1cccc(CNC(=O)c2ccccc2-n2cc(CN)cn2)c1 | -21% |
| CN1CCC(Cc2cccc(-c3cc(F)ccc3C(=O)O)n2)CC1 | -3.22% |
| O=c1[nH]nc2nc(N3CCCC3)ccn12 | -6.07% |
| Cc1nnc(N2CCC(CNC(=O)OC(C)(C)C)CC2)c(C#N)c1C | 2.6% |
| CCCc1cnc(C)nc1NCCc1nc(C)cc(=O)[nH]1 | -5.1% |
| CNCCNc1nccc(-c2cn(C)nc2C)n1 | 2.35% |
| O=C1CC[C@H]2[C@H](CCN2C(=O)C2CCOC2)N1Cc1ccncc1 (some centres undefined) | 6.67% |
| CN1CCC(C)(CN(C)Cc2ccc(CCC(C)(C)O)cc2)C1 (centres undefined) | -6.44% |
| CC(C)c1nnsc1CNC(=O)C1CCCN(C(=O)N(C)C)C1 (centres undefined) | -7.73% |
| N#Cc1ccnc(N2CCN(CC(O)c3ccccc3Cl)CC2)c1 (centres undefined) | 1.7% |
| O=C1CC[C@H]2[C@H](CCN2c2ncc(F)cn2)N1c1ccccc1 | 5.86% |
| CCc1nnc2n1CCN(Cc1ncc(-c3ccc(Cl)cc3)o1)C2 | -9.66% |
| COCCC(=O)N1CCC2(COCc3cnc(NCC4CC4)nc32)C1 (centres undefined) | 6.24% |
| COCCN1CCCn2cnc(CN(C)C(C)C)c2C1 | 6.53% |
| O=C(Cc1cccs1)NCC1(O)CCc2ccccc2C1 (centres undefined) | -10.1% |
| CC1(C(=O)N2CCOCC2)CN(C2CCCCC2)CCO1 (centres undefined) | -22.3% |
| CS(=O)(=O)N1CCOCC12CCN(Cc1ccc(F)cc1)CC2 | 3.39% |
| CCn1ccnc1CN1CCN(CCOc2ccccc2OC)CC1 | -8.83% |
| CCOC(=O)CN(C)C1CCc2ccccc21 (centres undefined) | 0.367% |

| SMILES | cytotoxicity at 10 µM |
| --- | --- |
| CN(CC1CCN(c2ccccc2)C1)c1ccc(Cn2ccnc2)cn1 (centres undefined) | -142% |
| CC(=O)c1c(C)cc(C)c(CS(=O)(=O)c2nccn2C)c1C | -4.28% |
| Cc1nccn1C1CCCN(C(=O)c2cc3ccccc3[nH]2)C1 (centres undefined) | -12.2% |
| Cc1cc(N2CCN(C(=O)c3cc(Cl)c[nH]3)CC2)nc(C(C)C)n1 | 3.49% |
| CN(C)C(=O)c1nc(CN2C(=O)OC[C@@H]2c2ccccc2)no1 | -1.95% |
| Cc1nn(C)c2nc(N(CCN(C)C)C3CCCC3)sc12 | -1.93% |
| Cc1ncoc1C(=O)N1CCOC(CC2CCCCC2)C1 (centres undefined) | -1.33% |
| Cc1ccccc1CN1CCN(CC(=O)Nc2cccnc2)CC1 | -2.82% |
| CNC(=O)CCNC(=O)c1cccc(Cn2nc(C)cc2C)c1 | -16.6% |
| Cc1nc(C2CCCN2CCCc2nc3ccccc3o2)no1 (centres undefined) | -9.24% |
| N#CC1(NC(=O)Cc2cc(Cl)c3c(c2)OCCO3)CCC1 | -8.05% |
| Cc1cnn(C2CN(Cc3nc(-c4cccnc4)no3)C2)c1 | 3.03% |
| NC(=O)N1CCc2ncc(CNC(=O)CC3CC3)n2CC1 | 2.11% |
| CN(C)[C@H]1CCN(c2ccnc(C(=O)NCc3ccco3)c2)C1 | 4.12% |
| CCN(CC)Cc1nnc2sc(C(C)Oc3ccccc3)nn12 (centres undefined) | 8.35% |
| Cc1ccc2c(n1)N(Cc1cccnc1)CCN(C(=O)C1CC=CC1)C2 | 8.07% |
| COCCn1c2c(ccc1=O)CCN(C(=O)CC1CC1)CC2 | 2.24% |
| c1cnnc(NCC2CN(CC3CCOCC3)CCO2)c1 (centres undefined) | 9.34% |
| CC(C)c1nnc(CCC(=O)N2CCOC(c3cnccn3)C2)o1 (centres undefined) | -2.01% |
| Cc1nc(C(=O)N2CCN(S(=O)(=O)N(C)C)CC2)c(-c2ccccc2)s1 | 3.67% |
| CN(C)c1nccc(C2CCN(C3CCCCC3O)CC2)n1 (centres undefined) | 1.98% |
| Cc1cc(-c2cnc(NC3CCCC3)nc2-c2ccco2)on1 | -7.56% |

| SMILES | cytotoxicity at 10 µM |
| --- | --- |
| Fc1ccc(CN2CCCn3nnc(COCC4CC4)c3C2)cc1 | -109% |
| N#Cc1ccccc1N1CCCN(C(=O)CCc2ccsc2)CC1 | -8.25% |
| Cc1nnc2n1CCN(C(=O)c1cc(Cl)c(Br)[nH]1)C2 | -4.31% |
| CS(=O)(=O)CCC(=O)N1CCC(c2ccc(F)c(F)c2)CC1 | 7.09% |
| CCCSc1ncc(CN2CCN(C)C(=O)C2C)cn1 (centres undefined) | 7.75% |
| CCOc1c(Cl)cccc1NS(=O)(=O)c1cc(C)c(C(=O)O)s1 | 2.13% |
| O=c1n(CCSCc2ccccc2Br)nc2ccccn12 | -3.95% |
| CCc1c(C)nn(CCN2CC3(CCOC3)CCC2=O)c1C (centres undefined) | 1.94% |
| NC(=O)CN1CCCN(C(=O)Cc2ccc(F)c(Br)c2)CC1 | 0.361% |
| CCn1nc(C)cc1C(=O)N1C[C@@H]2C[C@@H](c3noc(C)n3)O[C@@H]2C1 | 8.06% |
| OC1(CN2CCCC(Cn3cncn3)C2)CCCCC1 (centres undefined) | 2.96% |
| COCC(=O)NC[C@H]1C[C@@H]2CCN1C[C@@H]2c1cc(-c2cccs2)nn1C | 1.23% |
| Cc1noc(Cl)c1CCC(=O)N1CCC(Nc2cccnn2)CC1 | -2.57% |
| CC1CCN(C(=O)C2CC(=O)N(c3cnn(C(C)C)c3)C2)CC1 (centres undefined) | -0.343% |
| NC(=O)CN(CC(=O)NCc1cccc(Cl)c1)C1CCCC1 | -0.979% |
| COCc1ccc(C(=O)N2CCc3c(ncnc3N3CCOCC3)C2)o1 | -2.17% |
| Cc1nc(C)n(CC2CCCN(Cc3cccc(F)c3F)C2)n1 (centres undefined) | -10.3% |
| c1csc(N2CCN(Cc3cc4n(n3)CCNC4)CC2)n1 | -3.59% |
| Cc1nc(C(=O)N2CCN(C(=O)N(C)C)[C@@H]3CS(=O)(=O)C[C@@H]32)cs1 | 4.96% |
| CCc1c(C)nc2n(c1=O)CC(C(=O)NCc1cccs1)CS2 (centres undefined) | 15.2% |
| Cc1cn2c(n1)CCC(NC(=O)c1cncnc1C)C2 (centres undefined) | -3.56% |
| CC(C(=O)N1CCOCC1)n1nc(-c2cccs2)cc(N)c1=O (centres undefined) | 8.74% |

| SMILES | cytotoxicity at 10 µM |
| --- | --- |
| CN(C(=O)c1ccccc1F)[C@@H]1CC[C@@H](O)[C@@H]1O | -6.11% |
| Cc1nc(NCC(O)CN2CCCCCC2)c2c(C)nn(C)c2n1 (centres undefined) | -2.86% |
| CC(C)N(Cc1ccccn1)Cc1nc2c(cnn2C)c(=O)[nH]1 | -6.42% |
| CSc1cccc(CN(C)C(=O)c2cccc(C3CCCNC3)c2)c1 (centres undefined) | -1.08% |
| CCOCc1nc(CSc2ccncc2)n(C2CCN(C)CC2)n1 | -1.45% |
| Cc1cnc(C2(C)CCN(Cc3csc(C)n3)CC2)s1 | -16.1% |
| Cc1cc(C(=O)N2CC[C@H](N3CCOCC3)[C@H](CCCO)C2)c(C)n1C | -138% |
| Cc1c(CC(=O)N2CCN(C(C)C)CC2)nnn1-c1ccccc1 | -3.64% |
| Cc1ccc(CN2CC[C@H]3[C@H]2CCN3S(=O)(=O)C2CC2)cc1 | 10.2% |
| O=C(CSCc1ccncc1)N(Cc1ccsc1)C1CC1 | -11.2% |
| CC(=O)N1CCC(Oc2ccc(Cl)cn2)CC1 | -19.5% |
| Cn1cc(CN2CCc3ncnc(C4CCOC4)c3CC2)cn1 (centres undefined) | -7.46% |
| Cc1cnc2c(S(=O)(=O)N(C)C3CCS(=O)(=O)C3)cccc2c1 (centres undefined) | -5.44% |
| O=C(c1ccc(C2CCCN2C(=O)c2ccoc2)s1)N1CCOCC1 (centres undefined) | -156% |
| O=C1Nc2ccccc2CNC12CCN(CC1CCCC1)CC2 | 6.39% |
| CC(C)c1nn(CC(=O)N2CCCCC2)c(=O)c2c1cnn2C(C)(C)C | -13.2% |
| Cn1nc(C(=O)N2CCOCC2)cc1C(=O)Nc1cc(Cl)cc(Cl)c1 | 27.9% |
| N#CCCN(c1ccc(F)cc1)S(=O)(=O)CC1CCCCO1 (centres undefined) | 5.65% |
| Cn1cc(-c2cc(-c3cnn(C)c3)n(CC(=O)NC3CC3)n2)cn1 | 2.94% |
| C[C@@H]1CN(CC(C)(C)N2CCOCC2)CC[C@@]1(O)C1CCOCC1 | -1.71% |
| COCCOC(=O)N1CCN2C[C@@H](CO)[C@H](c3ccccc3)[C@H]2C1 | 3.44% |
| CCc1nc2c(N3CCC4(CC3)CC(=O)N(CC)C4)ncnc2o1 | -3.2% |

| SMILES | cytotoxicity at 10 µM |
| --- | --- |
| CN(Cc1ccco1)[C@@H]1CN(Cc2cccnc2)C[C@@H]2CCCO[C@@H]21 | 8.49% |
| N#Cc1nccnc1NC1CCN(c2ccccc2Br)C1 (centres undefined) | 3.92% |
| CC1(C)OCC(CNC(=O)c2cnn(-c3cccc(Cl)c3Cl)c2N)O1 (centres undefined) | 1.93% |
| c1cncc(OCC2CN(Cc3ccco3)Cc3nccn3C2)c1 (centres undefined) | -20.4% |
| CC(=O)N1N=C(c2ccccc2)OC1C(=O)N(C)CCc1ccccc1 (centres undefined) | 3.54% |
| COCCN(C)C[C@@H]1CCC[C@@H]2CN(c3ncccn3)C[C@@H]21 | 4.79% |
| Cc1csc(C(Cc2ccsc2)NC(=O)Cn2cccnc2=O)n1 (centres undefined) | -22.2% |
| COCCN1C[C@@H](C)[C@@]2(COCCN(C(=O)c3ccncc3)C2)C1 | 5.71% |
| CCN1CCO[C@]2(CCC[C@H]2COCc2csc(C)n2)C1 | 0.153% |
| Cc1c[nH]c(CN2CC[C@@]3(O)CCN(C(=O)C4CCCC4)C[C@H]3C2)n1 | 3.11% |
| CCCn1cc(Cl)c(C(=O)N2C[C@H]3CC(OC)C[C@H]3C2)n1 (some centres undefined) | 0.19% |
| COc1ccc(Cl)cc1NCC(=O)NCCNc1ncccn1 | -9.24% |
| Cc1cc(N2CCN(C3CCOCC3)CC(C(=O)N(C)C)C2)ncn1 (centres undefined) | 3.74% |
| CCc1nc2n(n1)CC(NCc1nc(Cc3ccccc3)no1)CC2 (centres undefined) | 1.06% |
| CCS(=O)(=O)N1CCC(c2nc3ccc(-c4ccccc4)cn3n2)CC1 | -7.41% |
| CCCc1nc(C(C)(C)NC(=O)C2CC(=O)N(CC(C)C)C2)no1 (centres undefined) | -5.31% |
| COCC1CC2(CCN(c3ccc(C)nn3)CC2)CN1C(C)C (centres undefined) | -112% |
| COc1cccc(COCC(=O)N2CCCC(c3cc(C)[nH]n3)C2)c1 (centres undefined) | -6.81% |
| COCCNC(=O)CN1CCC(N2CCN(C)C2=O)CC1 | 0.621% |
| CCOc1ccccc1C(CC(=O)Nc1ccc(C)cn1)NC(C)=O (centres undefined) | -10.7% |
| COC(=O)c1ccc(N2CCN(C(=O)c3ccncc3)C(C)C2)cc1 (centres undefined) | -6.38% |
